# High-throughput results: PubChem, several laboratories
# Lipid droplet – modulators of hepatic lipid droplet formation; AML12 mouse hepatocytes, oleate lipid droplets, BODIPY imaging; inhibition, % at 6.5 µM; 240,000 tested, 0.4% active; AID 1656;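 active = lipid droplet intensity inhibited by at least 50%, with more than 500 cells counted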
#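 Assay system: AML12 mouse liver cells | Compound: 6.5 µM single-point dosing | Schedule: Overnight exposure | Technique: Fluorescence imaging, 20x objective, two fields per well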
# RBBP9 inh – blocks human serine hydrolase RBBP9 | recombinant RBBP9, FP-Rh probe fluorescence polarization | 220,000 tested, 0.2% active | AID 1515 | O75884 | inhibition, % at 7.94 µM;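 active = inhibition above the campaign mean of all tested compounds plus 3 SD, cut at about 14% in these data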;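 note: plate controls were DMSO wells with RBBP9 for no effect and wells lacking RBBP9 protein for full effect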
# Target sequence (O75884 whole entry, looked up): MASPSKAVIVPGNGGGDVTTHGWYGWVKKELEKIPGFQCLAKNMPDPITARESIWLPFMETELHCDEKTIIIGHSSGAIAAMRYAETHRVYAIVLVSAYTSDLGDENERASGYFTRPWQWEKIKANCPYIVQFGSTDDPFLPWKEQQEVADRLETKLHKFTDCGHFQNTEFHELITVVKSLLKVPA
#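 Assay system: recombinant human RBBP9; Reagent: Serine-hydrolase probe FP-Rh, 375 nM pre-mixing; Doses: 7.94 µM single dose, 0.794% DMSO; Incubation: 30 min then 45 min, 25 °C; Detection: fluorescence polarization (mP), excitation 525 nm, emission 598 nm; Evaluation: percent inhibition from mP, scaled between DMSO and no-protein wells.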
# L929 necroptosis – L929 zVAD cell death inhibition; 220,000 tested, 0.38% active; viability rescue, % at 10 µM; L929 zVAD necroptosis rescue, ATP luminescence, 24 h; with zVAD 60 µM; AID 1377;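 active = activation, scaled between plate controls, above about 75%, limit read from the data; inactive = activation under that limit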;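 note: 0% = zVAD with DMSO and 100% = DMSO alone without zVAD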
# Tb hexokinase – blocks Trypanosoma brucei hexokinase 1 activity; recombinant TbHK1, G6PDH-coupled NADH A340; inhibition, % at 10 µM; AID 1430; 220,000 tested, 0.11% active;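 active = inhibition of 50% or more in the single-dose primary screen; inactive = inhibition below 50%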
# PfM18AAP inh – PfM18AAP enzyme inhibition; inhibition, % at 7.35 µM; 290,000 tested, 1.2% active; recombinant PfM18AAP, H-Glu-NHMec fluorogenic cleavage;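 active = inhibition above the campaign mean inhibition over all tested compounds plus 3 SD, cut at about 28% in these data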;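 note: 0% = plate median of test compound wells and 100% = 2 mM ZnCl2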
# TNF necrop inh – TNF-alpha cell death inhibition in Jurkat FADD-/- cells. 220,000 tested, 0.068% active. activation (protection from cell death), % at 10 µM. Jurkat FADD-/- TNF necroptosis rescue, ATP luminescence, 24 h; 0 = TNF only, 100 = no-TNF cells;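 active = activation, meaning protection from cell death, of at least 50% relative to plate controls; inactive = activation below 50%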;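 note: necroptosis triggered by 40 ng/mL TNF-alpha added together with compound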
# Hep lipid conf – confirmation of inhibitors of hepatic lipid droplet formation; AID 463183; AML12 mouse hepatocytes, BODIPY lipid droplet imaging; droplets induced with 100 µM oleic acid; inhibition, % at 5.2 µM; shares compounds with Lipid droplet; 870 tested, 65% active;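 active = inhibition of lipid droplet metric at least 50%, with more than 300 cells in each of four replicates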;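 note: plate controls were DMSO with oleic acid for no effect and 5 µM Triacsin-C for full effect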
# AML12 tox img – toxic to AML12 mouse hepatocytes in counter-screen | DAPI nuclear morphology cytotoxicity imaging; hits give high values; cells fed 100 µM oleate overnight | z-score at 5 µM | 870 tested, 3% active | AID 463200 | shares compounds with Lipid droplet; in the data active = z-score above about 6.3;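 note: compound exposure lasted overnight at 37 °C before fixation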
# AML12 tox ATP – confirmation of cytotoxicity in AML12 mouse hepatocytes; shares compounds with Lipid droplet; AML12 mouse hepatocyte viability, ATP luminescence; cells loaded with 100 µM oleic acid; cytotoxicity, % at 50 µM; 530 tested, under 10 active; AID 463219;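 active = cytotoxicity above 50% in each of four replicates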;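 note: compound exposure lasted overnight at 37 °C before the ATP read; 0% = DMSO-treated cells and 100% = wells with no cells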
# * hit, by the source's call; nt = no result shown. An excerpt weighted towards active compounds, which were near 2% of everything screened.
SMILES,Lipid droplet,RBBP9 inh,L929 necroptosis,Tb hexokinase,PfM18AAP inh,TNF necrop inh,Hep lipid conf,AML12 tox img,AML12 tox ATP
CCOc1ccc(-c2nonc2NC(=O)c2ccco2)cc1,73.9*,nt,nt,nt,-1.8,nt,92.7*,-0.945,14.1
COc1ccc(C(=O)OC(C)C(=O)NC(C)CCc2ccccc2)cc1OC (stereo unspecified),103.4*,nt,nt,nt,-1.0,nt,107.3*,-0.0177,14.3
Cc1oncc1C(=O)N1CCCC(CO)(Cc2ccc(F)cc2F)C1 (stereo unspecified),-17.0,nt,nt,nt,1.1,nt,nt,nt,nt
COC(=O)c1ccccc1NC(=O)c1cccc(NC(=O)c2ccc(Br)o2)c1C,61.6*,2.9,-0.1,2.1,5.4,0.6,96.0*,0.0248,12.4
O=C(COC(=O)CCc1c[nH]c2ccccc12)NC(c1ccccc1)c1ccccc1,12.9,-3.7,1.2,-1.0,4.9,-1.2,nt,nt,nt
O=C(NCc1n[nH]c(=S)n1-c1ccc(F)cc1)c1ccco1,0.3,-9.8,-0.7,0.6,23.3,-1.0,nt,nt,nt
CC(C)(C)c1ccc(NC(=O)COC(=O)c2ccc(NS(=O)(=O)c3ccc(F)c(F)c3)cc2)cc1,-1.1,-10.4,64.0,-11.2,-7.5,4.0,nt,nt,nt
S=C(NCCc1cccc(Cl)c1)NC1CCCCC1,-8.5,nt,nt,nt,3.7,nt,nt,nt,nt
CCC(C)NCCOc1ccc(C(C)(C)c2ccccc2)cc1 (stereo unspecified),51.2*,-7.5,0.8,5.4,13.0,1.9,28.2,-0.497,nt
CCc1nnc(NC(=O)/C=C/c2cccs2)s1,-7.4,-4.6,0.6,-16.3,0.0,0.3,nt,nt,nt
Cc1ccc(-n2nc3ccc(N)cc3n2)cc1C,16.3,nt,nt,nt,10.4,nt,nt,nt,nt
C=C(C)Cn1c(N2CCC(Cc3ccccc3)CC2)nc2c1c(=O)[nH]c(=O)n2C,63.6*,-2.1,0.1,-1.6,-5.9,-6.6,106.7*,-0.554,-1.8
O=C(O)/C=C/c1ccc([N+](=O)[O-])o1,-4.7,-10.3,-0.3,-18.3,5.0,-2.0,nt,nt,nt
COCc1ccc(C(=O)NC2CCCc3c2cnn3-c2ccc(C)c(C)c2)o1 (stereo unspecified),61.3*,nt,nt,nt,-4.0,nt,99.8*,0.584,12.6
Cc1ccccc1N1Cc2ccccc2C1,-19.9,-6.0,0.9,-1.0,3.7,0.3,nt,nt,nt
Cc1cc(C)c2nc(SCC(=O)N3CC(=O)Nc4ccccc43)c(C#N)cc2c1,162.7*,4.4,-1.0,-3.1,-8.9,-11.3,-307.0,21.8*,nt
CN1CCN(S(=O)(=O)c2cccc(C(=O)NCCOc3ccccc3F)c2)CC1,0.4,nt,nt,nt,-1.1,nt,nt,nt,nt
O=C(CN1CCC(n2cnc3cc(F)ccc32)CC1)Nc1ccccc1Br,9.3,-4.8,60.8,-0.7,0.8,4.8,nt,nt,nt
CCOc1ccc(CCNC(=O)Cn2ncn3nc(-c4ccc(OC)cc4)cc3c2=O)cc1OCC,85.0*,nt,nt,nt,-2.4,nt,101.2*,0.454,3.8
FC(F)(F)COc1nc(N2CCOCC2)nc(N(c2ccccc2)c2ccccc2)n1,51.4*,-7.9,-0.2,-5.4,3.3,0.0,73.3*,0.908,-14.0
COc1ccc(CC(=O)OCC(=O)N2N=C(c3ccccc3)CC2c2ccc(OC)cc2)cc1 (stereo unspecified),82.3*,-11.6,nt,2.0,-2.9,3.9,107.0*,-0.446,nt
CCc1ccccc1NC(=O)c1ccc2nc(N3CCOCC3)sc2c1,3.7,nt,nt,nt,-1.4,nt,nt,nt,nt
Oc1ccc(N=Nc2cccc(C(F)(F)F)c2)cc1C=Nc1ccc(N2CCOCC2)cc1,57.6*,-4.2,0.8,28.8,-0.1,-10.0,40.5,-0.229,nt
CCOc1ccc(C(=O)Nc2ccc(S(=O)(=O)N3CCN(C)CC3)cc2)cc1,-1.0,nt,nt,nt,-7.7,nt,nt,nt,nt
